The results in this text go back to ChEMBL document CHEMBL1122024, “Quantitative structure-inhibitory activity relationships of phenols and fatty acids for Bacillus subtilis spore germination” (J Med Chem, 1982).

Molecules are shown by their SMILES.

Data set [1] deals with Bacillus subtilis. Type of data set: functional.
Data set [2] relates to Bacillus subtilis. Description: microbe, parasite or virus in culture. The class given is functional, organism-based. The settings on record: read-out: I50.
Data set [3] can be described thus: physchem. As to conditions: octanol/water.
Data set [4] in a line: physchem. The settings on record: octanol/water, pH 7.2.
Data set [5] can be described thus: physchem.
The test system of data set [6] is Bacillus subtilis. Description: Inhibitory activity on germination of Bacillus subtilis PCI219 spores was determined; No inhibition at 2.5e-3M. The class given is functional, organism-based. A digest of the protocol:
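Unheated B. subtilis PCI219 spores (about 2.2×10^8 cells per mL) were incubated with the test compound in 0.1 mM L-alanine germinant and 0.05 M phosphate buffer, pH 7.2, at 37 °C. Germination was followed as the decrease in absorbance at 650 nm. The rate was taken as the slope of the steepest linear portion and compared with an inhibitor-free control.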

Consider `CCc1ccc(O)cc1`, for which the “Log 1/I50” value in data set [1] is listed as 2.8 1/M. In addition, the IC50 in data set [2] was 1600 µM. In addition, in data set [3], the logP (usually the decadic logarithm of the partition coefficient of the neutral form, usually between octanol and water) was determined as 2.26. Besides, in data set [4], the logD (usually the decadic logarithm of the distribution of all forms, ionised or not, between an organic phase and buffer at a given pH) was found to be 2.26. Moreover, in data set [5], the pKa (commonly the negative logarithm of the acid dissociation constant) was determined as 10.

For the molecule `NC(Cc1ccc(O)cc1)C(=O)O` (configuration not stated), the I50 result in data set [6] was “No inhibition”.

Regarding `CC(C)Cc1ccc(O)cc1`, in data set [1], the “Log 1/I50” value is 3.52 1/M. Besides, the IC50 in data set [2] is 302 µM. In data set [3], this molecule showed a logP of 3.4. The molecule also displayed a logD in data set [4] of 3.4. This molecule had a pKa in data set [5] of 10.2.

As to `CC(C)(C)c1ccccc1O`, in data set [1], the “Log 1/I50” value is listed as 4.46 1/M. Further, in data set [2], the IC50 was determined as 34.5 µM. For the same molecule, in data set [5], the pKa came out at 11.3.

For `O=Cc1ccccc1O`, in data set [1], the “Log 1/I50” value is 2.42 1/M. The IC50 in data set [2] is 3780 µM. The same molecule came in with a pKa in data set [5] of 8.3.

`Cc1cc(C)c(O)c(C)c1`: the “Log 1/I50” value in data set [1] is 2.85 1/M. For the same molecule, the IC50 in data set [2] worked out at 1400 µM. This molecule also registered a logP in data set [3] of 2.86. The molecule also had a logD in data set [4] of 2.86. For the same molecule, the pKa in data set [5] turned out to be 10.9.

Take `CC(C)(C)c1ccc(O)cc1`: the IC50 in data set [2] is 302 µM.

Regarding `CC(C)c1ccc(O)cc1`, the “Log 1/I50” value in data set [1] was 3.17 1/M. In data set [2], the IC50 was 674 µM. In data set [3], this molecule registered a logP of 2.86. This molecule gave a logD in data set [4] of 2.86. In data set [5], the pKa was determined as 10.1.

As for `CC(C)c1ccccc1O`, the “Log 1/I50” value in data set [1] is listed as 3.57 1/M. In data set [2], the IC50 worked out at 268 µM. Besides, the logP in data set [3] was determined as 2.88. In addition, the logD in data set [4] was 2.88. In data set [5], the pKa came to 10.4.

Consider `Oc1c(Cl)cc(Cl)cc1Cl`, for which, in data set [2], the IC50 amounted to 130 µM.

Take `Oc1c(Cl)cc(Cl)c(Cl)c1Cl`: in data set [1], the “Log 1/I50” value is 3.57 1/M. Also, the IC50 in data set [2] was determined as 269 µM. Moreover, the logP in data set [3] was determined as 4.1. The logD in data set [4] is 2.59. Moreover, in data set [5], the pKa worked out at 5.7.

Take `CCc1ccccc1O`: the “Log 1/I50” value in data set [1] is given as 3.31 1/M. Also, in data set [2], the IC50 was 493 µM. The logP in data set [3] came out at 2.47. In data set [4], the logD came out at 2.47. Also, the pKa in data set [5] came to 10.2.

Regarding `CC(C)Cc1ccccc1O`, the “Log 1/I50” value in data set [1] is 3.62 1/M. Besides, the IC50 in data set [2] amounted to 242 µM. In addition, in data set [3], the logP is 3.27. In data set [4], this molecule yielded a logD of 3.27. The molecule further had a pKa in data set [5] of 10.5.

Take `Oc1ccc(Br)cc1`: in data set [2], the IC50 came to 717 µM.

In the case of `Oc1ccc(-c2ccccc2)cc1`, in data set [1], the “Log 1/I50” value is given as 3.89 1/M. Besides, the IC50 in data set [2] stood at 129 µM. This molecule yielded a logP in data set [3] of 3.2. In data set [4], this molecule yielded a logD of 3.2. For the same molecule, the pKa in data set [5] is 9.5.

As for `Oc1ccc(Cl)cc1Cl` [2,4-DICHLOROPHENOL], in data set [1], the “Log 1/I50” value is reported as 3.62 1/M. Moreover, the IC50 in data set [2] was 242 µM. For the same molecule, the logP in data set [3] stood at 3.14. In data set [4], this molecule returned a logD of 3.06.

`Oc1ccccc1Cl` [2-CHLOROPHENOL]: in data set [1], the “Log 1/I50” value is listed as 3.25 1/M. Also, in data set [2], the IC50 came to 562 µM. In data set [4], this molecule had a logD of 2.13. This molecule showed a pKa in data set [5] of 8.5.

For `Oc1ccccc1-c1ccccc1` [2-PHENYLPHENOL], the “Log 1/I50” value in data set [1] is 3.55 1/M. Besides, the IC50 in data set [2] came to 280 µM. The logP in data set [3] was found to be 3.09. Besides, the log distribution coefficient (logD) in data set [4] was determined as 3.09. The molecule also displayed a pKa in data set [5] of 9.9.

`Nc1cccc(O)c1` [3-AMINOPHENOL]: in data set [1], the “Log 1/I50” value is 1.35 1/M. The IC50 in data set [2] turned out to be 44700 µM. The logP in data set [3] came to 0.16. The molecule also yielded a logD in data set [4] of 0.16. The molecule also yielded a pKa in data set [5] of 9.9.

With `O=Cc1ccc(O)cc1` [4-HYDROXYBENZALDEHYDE], the “Log 1/I50” value in data set [1] is 1.7 1/M. In addition, the IC50 in data set [2] turned out to be 20000 µM. In data set [3], the logP turned out to be 1.37. This molecule also showed a logD in data set [4] of 1.22. For the same molecule, the pKa in data set [5] is 7.6.

As for `CCCCCCCCCC(=O)O` [DECANOIC ACID], the “Log 1/I50” value in data set [1] is on record as 2.22 1/M. The IC50 in data set [2] was 6030 µM. In data set [3], the logP came out at 3.92. The molecule further displayed a logD in data set [4] of 1.62.

Take `CCCCCCCCCCCC(=O)O` [DODECANOATE]: the “Log 1/I50” value in data set [1] is 2.7 1/M. In addition, the IC50 in data set [2] amounted to 1980 µM. The logP in data set [3] is 4.92. Moreover, the logD in data set [4] is 2.62. The molecule further returned a pKa in data set [5] of 4.9.

As for `COc1ccccc1O` [GUAIACOL], the “Log 1/I50” value in data set [1] is 2.2 1/M. Also, the IC50 in data set [2] amounted to 6310 µM. The molecule further displayed a logP in data set [3] of 1.33. In addition, the logD in data set [4] is 1.33. Moreover, in data set [5], the pKa worked out at 9.9.

Regarding `CCCCCCC(=O)O` [HEPTANOATE], the Log 1/I50 in data set [1] was 0.82 1/M. The IC50 in data set [2] turned out to be 151000 µM. For the same molecule, the logP in data set [3] was 2.42. Also, in data set [4], the logD was found to be 0.12. Besides, in data set [5], the pKa is 4.9.

As to `Oc1c(Cl)cc(Cl)c(Cl)c1Cc1c(O)c(Cl)cc(Cl)c1Cl` [HEXACHLOROPHENE], in data set [1], the “Log 1/I50” value is recorded as 3.7 1/M. Further, in data set [2], the IC50 amounted to 198 µM. The logP in data set [3] came to 7.54. This molecule also showed a logD in data set [4] of 5.54. Further, the pKa in data set [5] was 5.
